This passage reports IC50 results from ChEMBL document CHEMBL1157465, “Design, synthesis, and biological evaluation of novel 3-aryl-4-(1H-indole-3yl)-1,5-dihydro-2H-pyrrole-2-ones as vascular endothelial growth factor receptor (VEGF-R) inhibitors” (J Med Chem, 2008).

Experiment [1] concerns the target T1, Serine/threonine-protein kinase PLK4 (Homo sapiens, UniProt O00444).
T1 sequence (O00444 whole entry): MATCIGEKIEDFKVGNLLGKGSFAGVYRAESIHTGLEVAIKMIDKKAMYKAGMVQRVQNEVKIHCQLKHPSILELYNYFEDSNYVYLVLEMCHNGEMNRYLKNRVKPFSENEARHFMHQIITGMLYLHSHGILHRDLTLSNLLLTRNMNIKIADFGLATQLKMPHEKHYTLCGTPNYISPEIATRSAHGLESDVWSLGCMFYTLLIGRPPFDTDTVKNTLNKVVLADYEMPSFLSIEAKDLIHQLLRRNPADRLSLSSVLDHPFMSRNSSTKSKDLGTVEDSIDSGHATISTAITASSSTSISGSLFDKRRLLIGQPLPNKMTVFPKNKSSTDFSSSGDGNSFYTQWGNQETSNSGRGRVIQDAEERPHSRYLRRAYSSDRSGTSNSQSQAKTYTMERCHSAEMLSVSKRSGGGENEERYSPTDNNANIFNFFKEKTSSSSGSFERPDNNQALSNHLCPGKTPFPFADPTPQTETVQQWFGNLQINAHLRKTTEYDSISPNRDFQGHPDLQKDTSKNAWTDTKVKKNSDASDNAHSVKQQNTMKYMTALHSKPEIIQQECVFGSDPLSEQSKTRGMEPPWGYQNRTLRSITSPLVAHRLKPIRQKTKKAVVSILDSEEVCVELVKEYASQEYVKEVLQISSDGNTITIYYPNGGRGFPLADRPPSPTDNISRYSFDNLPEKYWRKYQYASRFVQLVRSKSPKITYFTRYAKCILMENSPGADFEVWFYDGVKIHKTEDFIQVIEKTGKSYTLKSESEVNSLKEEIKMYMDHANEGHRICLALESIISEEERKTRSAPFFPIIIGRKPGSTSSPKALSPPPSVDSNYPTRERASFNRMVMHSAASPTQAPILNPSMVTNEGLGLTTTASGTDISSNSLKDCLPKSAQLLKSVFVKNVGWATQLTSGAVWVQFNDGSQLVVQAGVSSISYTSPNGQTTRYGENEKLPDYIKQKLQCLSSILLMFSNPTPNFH
The experiment is described as follows: Inhibition of human recombinant SAK. Summed up:
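Human kinase expressed from cDNA in Sf9 cells (baculovirus) as GST- or His-tagged protein, affinity-purified. 10 compound concentrations, 1% DMSO final, 30 °C for 80 min. Stopped with H₃PO₄, 33P incorporation counted, IC50 derived.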

Experiment [2] addresses Vascular endothelial growth factor receptor 3 (Homo sapiens, UniProt P35916). The experiment in a line: Inhibition of human recombinant VEGFR3. Summed up: (§1)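 Recombinant human tyrosine kinases (EPHB4, TIE2, VEGF-R2, VEGF-R3), expressed in Sf9 insect cells as GST- or His-fusions, with poly(Glu,Tyr) 4:1 as substrate. Conditions: 1 µM [γ-33P]ATP, pH 7.5 HEPES buffer with Mg/Mn, DTT and vanadate, 30 °C for 80 min, 1% DMSO. Ten concentrations were tested and IC50 came from scintillation counting of incorporated 33P.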

Experiment [3] deals with Vascular endothelial growth factor receptor 2 (Homo sapiens, UniProt P35968). The experiment is described as follows: Inhibition of human recombinant VEGFR2. Summed up:
as §1

The target of experiment [4] is T2, Receptor-type tyrosine-protein kinase FLT3 (Homo sapiens, UniProt P36888).
T2 sequence (P36888 whole entry): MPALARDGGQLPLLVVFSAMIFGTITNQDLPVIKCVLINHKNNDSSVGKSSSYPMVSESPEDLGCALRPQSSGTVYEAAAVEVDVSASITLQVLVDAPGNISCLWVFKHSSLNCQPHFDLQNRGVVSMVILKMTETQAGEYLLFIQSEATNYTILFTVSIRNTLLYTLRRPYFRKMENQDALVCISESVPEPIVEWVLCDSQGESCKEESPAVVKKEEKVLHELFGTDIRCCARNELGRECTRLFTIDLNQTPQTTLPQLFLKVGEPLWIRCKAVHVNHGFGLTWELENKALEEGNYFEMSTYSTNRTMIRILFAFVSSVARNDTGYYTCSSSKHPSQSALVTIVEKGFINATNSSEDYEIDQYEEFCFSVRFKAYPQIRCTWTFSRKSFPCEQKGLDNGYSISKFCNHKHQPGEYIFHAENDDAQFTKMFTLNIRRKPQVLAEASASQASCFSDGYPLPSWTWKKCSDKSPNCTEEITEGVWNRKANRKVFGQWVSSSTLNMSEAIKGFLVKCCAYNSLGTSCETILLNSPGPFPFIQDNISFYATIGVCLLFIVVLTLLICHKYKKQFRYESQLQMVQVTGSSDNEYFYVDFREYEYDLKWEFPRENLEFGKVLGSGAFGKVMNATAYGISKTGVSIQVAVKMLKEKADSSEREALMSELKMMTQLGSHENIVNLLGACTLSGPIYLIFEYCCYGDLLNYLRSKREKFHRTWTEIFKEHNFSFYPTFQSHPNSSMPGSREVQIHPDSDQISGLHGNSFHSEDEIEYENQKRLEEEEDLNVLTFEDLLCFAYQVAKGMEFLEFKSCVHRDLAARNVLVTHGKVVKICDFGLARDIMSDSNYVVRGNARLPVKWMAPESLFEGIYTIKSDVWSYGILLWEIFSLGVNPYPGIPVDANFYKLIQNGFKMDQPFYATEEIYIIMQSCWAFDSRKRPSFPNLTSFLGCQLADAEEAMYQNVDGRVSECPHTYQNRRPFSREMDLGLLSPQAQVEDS
The experiment in a line: Inhibition of human recombinant FLT3. Summed up: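 Human kinases expressed in Sf9 cells via baculovirus as GST or His fusions and affinity purified. 33PanQinase assay in 60 mM HEPES-NaOH pH 7.5, 3 mM MgCl2, 3 mM MnCl2, 3 µM orthovanadate, 1.2 mM DTT, 1 µM [γ-33P]ATP, 1% DMSO; 30 °C, 80 min. Substrates: poly(Glu,Tyr) 4:1 for ERBB2, IGF1-R and SRC; poly(Ala,Glu,Lys,Tyr) 6:2:5:1 for FLT3. IC50 from 10 concentrations by scintillation counting.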

Sequence of Vascular endothelial growth factor receptor 2 (P35968 whole entry): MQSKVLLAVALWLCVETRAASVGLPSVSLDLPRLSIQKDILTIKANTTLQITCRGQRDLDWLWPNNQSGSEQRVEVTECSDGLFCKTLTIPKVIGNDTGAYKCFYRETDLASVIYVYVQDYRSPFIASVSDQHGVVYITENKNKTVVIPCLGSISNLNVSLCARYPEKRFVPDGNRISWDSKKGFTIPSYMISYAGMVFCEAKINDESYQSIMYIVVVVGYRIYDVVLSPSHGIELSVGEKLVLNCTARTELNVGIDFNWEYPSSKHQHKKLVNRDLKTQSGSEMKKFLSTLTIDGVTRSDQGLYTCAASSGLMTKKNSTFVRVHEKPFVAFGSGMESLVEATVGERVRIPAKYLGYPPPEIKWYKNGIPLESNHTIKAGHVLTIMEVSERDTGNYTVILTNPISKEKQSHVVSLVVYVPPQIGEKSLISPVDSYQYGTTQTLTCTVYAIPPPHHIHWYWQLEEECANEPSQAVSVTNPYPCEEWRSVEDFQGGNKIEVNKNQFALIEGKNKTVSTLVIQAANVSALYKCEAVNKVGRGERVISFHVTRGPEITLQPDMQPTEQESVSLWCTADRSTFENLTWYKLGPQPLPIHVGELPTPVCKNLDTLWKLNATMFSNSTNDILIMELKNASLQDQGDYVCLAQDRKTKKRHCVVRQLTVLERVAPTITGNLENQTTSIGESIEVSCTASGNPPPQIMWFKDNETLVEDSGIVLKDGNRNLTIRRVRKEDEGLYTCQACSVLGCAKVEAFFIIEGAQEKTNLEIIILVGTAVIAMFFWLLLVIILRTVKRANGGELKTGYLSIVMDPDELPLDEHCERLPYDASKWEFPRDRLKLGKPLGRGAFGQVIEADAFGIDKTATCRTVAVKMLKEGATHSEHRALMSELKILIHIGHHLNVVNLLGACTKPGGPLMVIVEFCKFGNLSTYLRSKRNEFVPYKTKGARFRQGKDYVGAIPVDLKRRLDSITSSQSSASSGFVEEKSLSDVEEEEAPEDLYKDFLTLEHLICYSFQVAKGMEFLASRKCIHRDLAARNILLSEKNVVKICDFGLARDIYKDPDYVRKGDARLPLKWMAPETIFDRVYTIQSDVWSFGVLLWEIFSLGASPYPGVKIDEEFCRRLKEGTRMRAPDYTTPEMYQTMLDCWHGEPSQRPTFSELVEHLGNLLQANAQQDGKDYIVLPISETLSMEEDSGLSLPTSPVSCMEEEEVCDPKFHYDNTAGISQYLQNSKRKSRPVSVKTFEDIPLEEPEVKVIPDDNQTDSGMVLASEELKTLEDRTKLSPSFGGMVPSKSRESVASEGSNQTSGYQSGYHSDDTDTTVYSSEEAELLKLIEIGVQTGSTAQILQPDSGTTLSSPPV
Sequence of Vascular endothelial growth factor receptor 3 (P35916 whole entry, the tested form may be a part): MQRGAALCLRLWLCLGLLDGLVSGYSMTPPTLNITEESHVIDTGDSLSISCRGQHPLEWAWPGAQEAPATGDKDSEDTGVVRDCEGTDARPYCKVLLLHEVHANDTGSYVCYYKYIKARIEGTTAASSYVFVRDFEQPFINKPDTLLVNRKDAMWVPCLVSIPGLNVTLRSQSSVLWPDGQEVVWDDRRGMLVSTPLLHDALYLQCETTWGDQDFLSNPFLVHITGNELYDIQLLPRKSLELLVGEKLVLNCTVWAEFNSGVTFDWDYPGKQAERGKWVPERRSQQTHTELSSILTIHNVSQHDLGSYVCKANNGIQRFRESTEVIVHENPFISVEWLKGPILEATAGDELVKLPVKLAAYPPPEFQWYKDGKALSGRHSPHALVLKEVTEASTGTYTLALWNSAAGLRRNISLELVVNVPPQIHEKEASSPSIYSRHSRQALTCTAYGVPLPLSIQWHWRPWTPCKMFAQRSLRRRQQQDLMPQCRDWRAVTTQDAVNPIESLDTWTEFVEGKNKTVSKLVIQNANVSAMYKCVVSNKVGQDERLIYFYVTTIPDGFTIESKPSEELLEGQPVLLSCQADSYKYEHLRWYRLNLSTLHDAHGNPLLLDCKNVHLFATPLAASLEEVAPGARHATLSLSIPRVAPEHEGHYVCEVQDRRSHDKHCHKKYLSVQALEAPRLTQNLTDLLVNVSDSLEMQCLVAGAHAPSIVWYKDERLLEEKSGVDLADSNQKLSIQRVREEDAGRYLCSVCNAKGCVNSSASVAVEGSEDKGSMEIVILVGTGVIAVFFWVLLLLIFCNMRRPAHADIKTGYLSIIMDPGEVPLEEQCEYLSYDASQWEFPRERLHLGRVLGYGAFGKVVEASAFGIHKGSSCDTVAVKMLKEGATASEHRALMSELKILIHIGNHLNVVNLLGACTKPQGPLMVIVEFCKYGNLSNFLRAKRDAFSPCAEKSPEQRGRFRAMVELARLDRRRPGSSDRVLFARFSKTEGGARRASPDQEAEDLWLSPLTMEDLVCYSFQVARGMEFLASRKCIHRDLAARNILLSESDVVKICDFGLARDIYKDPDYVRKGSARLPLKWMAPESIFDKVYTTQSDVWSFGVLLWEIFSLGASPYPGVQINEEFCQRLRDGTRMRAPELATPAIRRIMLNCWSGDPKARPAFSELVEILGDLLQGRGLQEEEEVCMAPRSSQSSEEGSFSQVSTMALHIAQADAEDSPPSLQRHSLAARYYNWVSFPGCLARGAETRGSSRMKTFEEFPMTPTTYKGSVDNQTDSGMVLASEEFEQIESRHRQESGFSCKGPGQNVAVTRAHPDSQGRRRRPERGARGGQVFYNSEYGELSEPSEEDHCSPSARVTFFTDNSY

Consider `COc1cc(C2=C(c3c[nH]c4ccccc34)C(=O)NC2)cc(OC)c1OC`, for which the IC50 in experiment [1] was 7.7 µM; in experiment [2] it was 9.4 µM; in experiment [3] it was 11 µM; in experiment [4] it was 2.2 µM.
For `COc1cc(C2=C(c3cn(C)c4ccccc34)C(=O)NC2)cc(OC)c1OC` the same measures were 9.2 µM, 11 µM, 15 µM and 5 µM.
For `COc1cc(C2=C(c3cn(CC(O)CO)c4ccccc34)CNC2=O)cc(OC)c1OC` (centres undefined) the same measures were 16 µM, 2.5 µM, 4.2 µM and 3 µM.
On to `COc1cc(C2=C(c3c[nH]c4ccccc34)CNC2=O)cc(OC)c1OC`, for which the half-maximal inhibitory concentration (IC50) in experiment [1] is 10 µM; in experiment [2] it was 0.037 µM; in experiment [3], 0.031 µM; in experiment [4] it was 6.1 µM.
In the same order, the values of `COc1ccc(C2=C(c3c[nH]c4ccccc34)C(=O)NC2)cc1` are 12 µM, 8.7 µM, 13 µM and 9.9 µM.
For `COc1cc(C2=C(c3cn(COC(C)(C)C)c4ccccc34)CNC2=O)cc(OC)c1OC` the same measures were 28 µM, 4.8 µM, 4.4 µM and 20 µM.

The term IC50 denotes the midpoint of a concentration-inhibition curve.
